Source: article PMC12783166 (Clinical Pharmacokinetics, 2025)

Experiment: Individual predicted steady-state exposures
Type: in vivo, human
Settings: for AUC: human, plasma, oral, 10 mg
How it was run: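 Steady-state AUC24, Ctrough, Cmax and Cavg were derived from each individual's Bayesian post hoc estimates from the final three-compartment population PK model, with sequential zero-/first-order lagged absorption. Values are summarised per […] as mean (SD) and median (5th–95th percentile).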

- Cavg, Mean (SD) (ADVANCE EM, 10 mg QD): 21.9 (14) ng/mL
- Cavg, Median (5th to 95th percentile) (ADVANCE EM, 10 mg QD): 19.3 (5.35–163) ng/mL
- Ctrough, Mean (SD) (ADVANCE EM, 10 mg QD): 3.24 (3.1) ng/mL
- Ctrough, Median (5th to 95th percentile) (ADVANCE EM, 10 mg QD): 2.62 (0.576–35.2) ng/mL
- Time above ½EC90 (4.2 ng/mL or 7 nM), Mean (SD) (ADVANCE EM, 10 mg QD): 18.1 (3.8) hr
- Time above ½EC90 (4.2 ng/mL or 7 nM), Median (5th to 95th percentile) (ADVANCE EM, 10 mg QD): 18.0 (8.00–24.0) hr
- Cavg, Mean (SD) (ADVANCE EM, 30 mg QD): 76.1 (54) ng/mL
- Cavg, Median (5th to 95th percentile) (ADVANCE EM, 30 mg QD): 65.1 (19.0–466) ng/mL
- Ctrough, Mean (SD) (ADVANCE EM, 30 mg QD): 12.0 (16) ng/mL
- Ctrough, Median (5th to 95th percentile) (ADVANCE EM, 30 mg QD): 8.85 (2.02–202) ng/mL
- Time above ½EC90 (4.2 ng/mL or 7 nM), Mean (SD) (ADVANCE EM, 30 mg QD): 23.7 (1.2) hr
- Time above ½EC90 (4.2 ng/mL or 7 nM), Median (5th to 95th percentile) (ADVANCE EM, 30 mg QD): 24.0 (16.0–24.0) hr
- Cavg, Mean (SD) (ADVANCE EM, 60 mg QD): 156 (94) ng/mL
- Cavg, Median (5th to 95th percentile) (ADVANCE EM, 60 mg QD): 134 (33.9–874) ng/mL
- Ctrough, Mean (SD) (ADVANCE EM, 60 mg QD): 23.8 (30) ng/mL
- Ctrough, Median (5th to 95th percentile) (ADVANCE EM, 60 mg QD): 18.4 (3.63–373) ng/mL
- Time above ½EC90 (4.2 ng/mL or 7 nM), Mean (SD) (ADVANCE EM, 60 mg QD): 24.0 (0.22) hr
- Time above ½EC90 (4.2 ng/mL or 7 nM), Median (5th to 95th percentile) (ADVANCE EM, 60 mg QD): 24.0 (21.5–24.0) hr
- Cavg, Mean (SD) (CGP-MD-01 EM, 10 mg QD): 19.2 (6.7) ng/mL
- Cavg, Median (5th to 95th percentile) (CGP-MD-01 EM, 10 mg QD): 19.3 (7.01–52.2) ng/mL
- Ctrough, Mean (SD) (CGP-MD-01 EM, 10 mg QD): 2.80 (1.4) ng/mL
- Ctrough, Median (5th to 95th percentile) (CGP-MD-01 EM, 10 mg QD): 2.58 (0.738–9.95) ng/mL
- Time above ½EC90 (4.2 ng/mL or 7 nM), Mean (SD) (CGP-MD-01 EM, 10 mg QD): 17.8 (3.5) hr
- Time above ½EC90 (4.2 ng/mL or 7 nM), Median (5th to 95th percentile) (CGP-MD-01 EM, 10 mg QD): 18.0 (9.00–24.0) hr
- Cavg, Mean (SD) (CGP-MD-01 EM, 30 mg BID): 162 (85) ng/mL
- Cavg, Median (5th to 95th percentile) (CGP-MD-01 EM, 30 mg BID): 132 (50.6–476) ng/mL
- Ctrough, Mean (SD) (CGP-MD-01 EM, 30 mg BID): 60.7 (44) ng/mL
- Ctrough, Median (5th to 95th percentile) (CGP-MD-01 EM, 30 mg BID): 44.5 (13.3–277) ng/mL
- Time above ½EC90 (4.2 ng/mL or 7 nM), Mean (SD) (CGP-MD-01 EM, 30 mg BID): 12.0 (0.0) hr
- Time above ½EC90 (4.2 ng/mL or 7 nM), Median (5th to 95th percentile) (CGP-MD-01 EM, 30 mg BID): 12.0 (12.0–12.0) hr
- Cavg, Mean (SD) (CGP-MD-01 EM, 30 mg QD): 71.3 (36) ng/mL
- Cavg, Median (5th to 95th percentile) (CGP-MD-01 EM, 30 mg QD): 66.2 (30.6–310) ng/mL
- Ctrough, Mean (SD) (CGP-MD-01 EM, 30 mg QD): 11.2 (16) ng/mL
- Ctrough, Median (5th to 95th percentile) (CGP-MD-01 EM, 30 mg QD): 8.97 (3.68–203) ng/mL
- Time above ½EC90 (4.2 ng/mL or 7 nM), Mean (SD) (CGP-MD-01 EM, 30 mg QD): 24.0 (0.19) hr
- Time above ½EC90 (4.2 ng/mL or 7 nM), Median (5th to 95th percentile) (CGP-MD-01 EM, 30 mg QD): 24.0 (21.5–24.0) hr
- Cavg, Mean (SD) (CGP-MD-01 EM, 60 mg BID): 331 (200) ng/mL
- Ctrough, Mean (SD) (CGP-MD-01 EM, 60 mg BID): 133 (140) ng/mL
- Ctrough, Median (5th to 95th percentile) (CGP-MD-01 EM, 60 mg BID): 101 (26.1–972) ng/mL
- Time above ½EC90 (4.2 ng/mL or 7 nM), Mean (SD) (CGP-MD-01 EM, 60 mg BID): 12.0 (0.0) hr
- Time above ½EC90 (4.2 ng/mL or 7 nM), Median (5th to 95th percentile) (CGP-MD-01 EM, 60 mg BID): 12.0 (12.0–12.0) hr
- Cavg, Mean (SD) (CGP-MD-01 EM, 60 mg QD): 152 (93) ng/mL
- Cavg, Median (5th to 95th percentile) (CGP-MD-01 EM, 60 mg QD): 144 (39.5–992) ng/mL
- Ctrough, Mean (SD) (CGP-MD-01 EM, 60 mg QD): 23.6 (30) ng/mL
- Ctrough, Median (5th to 95th percentile) (CGP-MD-01 EM, 60 mg QD): 19.5 (5.07–335) ng/mL
- Time above ½EC90 (4.2 ng/mL or 7 nM), Mean (SD) (CGP-MD-01 EM, 60 mg QD): 24.0 (0.0) hr
- Time above ½EC90 (4.2 ng/mL or 7 nM), Median (5th to 95th percentile) (CGP-MD-01 EM, 60 mg QD): 24.0 (24.0–24.0) hr
- Cavg, Mean (SD) (ELEVATE EM, 60 mg QD): 147 (75) ng/mL
- Cavg, Median (5th to 95th percentile) (ELEVATE EM, 60 mg QD): 138 (12.5–474) ng/mL
- Ctrough, Mean (SD) (ELEVATE EM, 60 mg QD): 15.4 (13) ng/mL
- Ctrough, Median (5th to 95th percentile) (ELEVATE EM, 60 mg QD): 13.4 (2.70–98.1) ng/mL
- Time above ½EC90 (4.2 ng/mL or 7 nM), Mean (SD) (ELEVATE EM, 60 mg QD): 23.9 (0.79) hr
- Time above ½EC90 (4.2 ng/mL or 7 nM), Median (5th to 95th percentile) (ELEVATE EM, 60 mg QD): 24.0 (17.5–24.0) hr
- Cavg, Mean (SD) (PROGRESS CM, 30 mg BID): 157 (87) ng/mL
- Cavg, Median (5th to 95th percentile) (PROGRESS CM, 30 mg BID): 135 (33.1–571) ng/mL
- Ctrough, Mean (SD) (PROGRESS CM, 30 mg BID): 56.1 (43) ng/mL
- Ctrough, Median (5th to 95th percentile) (PROGRESS CM, 30 mg BID): 42.4 (8.87–269) ng/mL
- Time above ½EC90 (4.2 ng/mL or 7 nM), Mean (SD) (PROGRESS CM, 30 mg BID): 24.0 (0.0) hr
- Time above ½EC90 (4.2 ng/mL or 7 nM), Median (5th to 95th percentile) (PROGRESS CM, 30 mg BID): 24.0 (24.0–24.0) hr
- Cavg, Mean (SD) (PROGRESS CM, 60 mg QD): 139 (85) ng/mL
- Cavg, Median (5th to 95th percentile) (PROGRESS CM, 60 mg QD): 120 (21.9–908) ng/mL
- Ctrough, Mean (SD) (PROGRESS CM, 60 mg QD): 18.8 (24) ng/mL
- Ctrough, Median (5th to 95th percentile) (PROGRESS CM, 60 mg QD): 14.4 (2.23–287) ng/mL
- Time above ½EC90 (4.2 ng/mL or 7 nM), Mean (SD) (PROGRESS CM, 60 mg QD): 23.9 (0.88) hr
- Time above ½EC90 (4.2 ng/mL or 7 nM), Median (5th to 95th percentile) (PROGRESS CM, 60 mg QD): 24.0 (15.5–24.0) hr
- AUC (AUC24, Mean (SD), ADVANCE EM, 10 mg QD): 525 ng·h/mL
- AUC (AUC24, Mean (SD), CGP-MD-01 EM, 10 mg QD): 461 ng·h/mL
- AUC (AUC24, Median (5th to 95th percentile), ADVANCE EM, 10 mg QD): 464 ng·h/mL
Compound: C[C@@H]1[C@H](c2c(F)ccc(F)c2F)C[C@H](NC(=O)c2cnc3c(c2)C[C@@]2(C3)C(=O)Nc3ncccc32)C(=O)N1CC(F)(F)F [atogepant, Atogepant]
